Laboratory results: ChEMBL document CHEMBL4024767, “Structure-Guided Discovery of Novel, Potent, and Orally Bioavailable Inhibitors of Lipoprotein-Associated Phospholipase A2” (J Med Chem, 2017)
Calls of active or inactive are those of the source. No cut-off for these calls is given here.

Assays:
[1] = Inhibition of recombinant human full length GST-tagged group-7B PLA2 expressed in Escherichia coli Rosetta(DE3) pLysS using 2-thio-PAF as substrate preincubated for 30 min followed by substrate addition measured every minute for 10 mins by DNTB reagent based assay
In short: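 Recombinant PLA2-VIIB purified in-house, preincubated 30 min at room temperature with compound and DTNB (10 µL of 2 mM). Substrate solution (50 µM 2-thio-PAF, 50 mM Tris pH 7.2, 1 mM EGTA) then added and absorbance read at 412 nm. IC50 determined.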

[2] = target: T1, Platelet-activating factor acetylhydrolase (Rattus norvegicus) (UniProt A6JJ35); test: Inhibition of Lp-PLA2 in rat plasma at 250 nM using 2-thio-PAF as substrate preincubated for 30 min followed by substrate addition measured every minute for 10 mins by DNTB reagent based assay by DNTB reagent based assay relative to control
T1 sequence (whole entry): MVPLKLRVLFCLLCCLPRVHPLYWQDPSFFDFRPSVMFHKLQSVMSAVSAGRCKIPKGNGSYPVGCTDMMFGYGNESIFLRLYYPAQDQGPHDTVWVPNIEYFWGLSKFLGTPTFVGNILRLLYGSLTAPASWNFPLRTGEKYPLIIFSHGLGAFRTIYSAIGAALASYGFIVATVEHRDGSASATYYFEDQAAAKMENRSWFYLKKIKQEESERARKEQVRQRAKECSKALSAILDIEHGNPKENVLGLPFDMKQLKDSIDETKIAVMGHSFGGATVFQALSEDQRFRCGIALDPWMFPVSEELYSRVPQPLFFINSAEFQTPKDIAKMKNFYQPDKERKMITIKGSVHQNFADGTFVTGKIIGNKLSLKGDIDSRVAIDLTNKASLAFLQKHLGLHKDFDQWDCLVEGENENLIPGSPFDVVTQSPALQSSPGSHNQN
In short: (§1)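 Rat plasma added directly as enzyme source and preincubated 30 min at room temperature with inhibitor at 250 or 50 nM and DTNB (10 µL of 2 mM). Reaction started with substrate solution: 50 µM 2-thio-PAF, 50 mM Tris pH 7.2, 1 mM EGTA. Thiol release read at 412 nm; percent inhibition calculated.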

[3] = target: T1, Platelet-activating factor acetylhydrolase (Rattus norvegicus); test: Inhibition of Lp-PLA2 in rat plasma at 50 nM using 2-thio-PAF as substrate preincubated for 30 min followed by substrate addition measured every minute for 10 mins by DNTB reagent based assay relative to control; in short: as §1
Rattus norvegicus [4] = species: Rattus norvegicus; settings: Sprague-Dawley, 25 mg/kg
Rattus norvegicus [5] = species: Rattus norvegicus; settings: Sprague-Dawley, 25 mg/kg; remark: listed apart in the source
Rattus norvegicus [6] = species: Rattus norvegicus; settings: Sprague-Dawley, 25 mg/kg; remark: listed apart in the source
Rattus norvegicus [7] = species: Rattus norvegicus; settings: Sprague-Dawley, 3 mg/kg
[8] = target: T2, Platelet-activating factor acetylhydrolase (Homo sapiens, UniProt Q13093); test: Inhibition of human recombinant GST-tagged Lp-PLA2 (47 to 429 residues) expressed in Escherichia coli Rosetta(DE3) pLysS using 2-thio-PAF as substrate preincubated for 30 min followed by substrate addition measured every minute for 10 mins by DNTB reagent based assay
T2 sequence (Q13093 whole entry): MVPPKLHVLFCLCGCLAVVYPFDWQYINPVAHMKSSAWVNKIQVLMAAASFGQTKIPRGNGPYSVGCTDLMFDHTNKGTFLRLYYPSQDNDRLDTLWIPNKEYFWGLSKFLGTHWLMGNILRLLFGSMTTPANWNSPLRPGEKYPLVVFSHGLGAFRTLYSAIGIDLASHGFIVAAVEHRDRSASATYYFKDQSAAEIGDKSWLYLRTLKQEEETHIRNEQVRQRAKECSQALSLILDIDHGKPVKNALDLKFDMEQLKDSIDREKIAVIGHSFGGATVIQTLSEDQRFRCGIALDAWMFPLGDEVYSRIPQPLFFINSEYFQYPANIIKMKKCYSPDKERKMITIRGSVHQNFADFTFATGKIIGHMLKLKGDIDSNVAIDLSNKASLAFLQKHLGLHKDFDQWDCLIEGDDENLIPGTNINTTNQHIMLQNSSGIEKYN

[9] = target: T3, Platelet-activating factor acetylhydrolase (Homo sapiens) (UniProt Q13093); settings: 1000 uM
T3 sequence (whole entry): T2 sequence (Q13093 whole entry)

Structure (SMILES): N#Cc1cc(NS(=O)(=O)c2ccc(C(=O)O)cc2)ccc1Oc1ccc(Cl)c(C(F)(F)F)c1
- IC50 [1]: > 25 µM
- inhibition [2]: 67%
- inhibition [3]: 31%
- inhibition (Rattus norvegicus [4]): Active
- inhibition (Rattus norvegicus [5]): inactive

Structure (SMILES): N#Cc1cc(NS(=O)(=O)c2ccc(N)cc2)ccc1Oc1ccc(Cl)c(C(F)(F)F)c1
- IC50 [1]: > 25 µM
- inhibition [2]: 67%
- inhibition [3]: 33%
- inhibition (Rattus norvegicus [6]): Active

Structure (SMILES): N#Cc1cc(NS(=O)(=O)c2ccc(N3CCNCC3)cc2)ccc1Oc1ccc(Cl)c(C(F)(F)F)c1
- IC50 [1]: > 25 µM
- inhibition [2]: 68%
- inhibition [3]: 31%

Structure (SMILES): CC(=O)Nc1ccc(S(=O)(=O)Nc2ccc(Oc3ccc(Cl)c(C(F)(F)F)c3)c(C#N)c2)cc1
- IC50 [1]: > 25 µM
- inhibition [2]: 64%
- inhibition [3]: 32%

Structure (SMILES): CCN(CC)CCN(Cc1ccc(-c2ccc(C(F)(F)F)cc2)cc1)C(=O)Cn1c(SCc2ccc(F)cc2)nc(=O)c2c1CCC2 [DARAPLADIB]
- IC50 [1]: 2 µM
- inhibition [2]: 97%
- inhibition [3]: 98%
- inhibition (Rattus norvegicus [7]): Active

Structure (SMILES): CC(=O)NCc1ccc(S(=O)(=O)Nc2ccc(Oc3ccc(Cl)c(C(F)(F)F)c3)c(C#N)c2)cc1
- IC50 [1]: > 25 µM
- inhibition [2]: 80%
- inhibition [3]: 51%

Structure (SMILES): CC(=O)N(C)c1ccc(S(=O)(=O)Nc2ccc(Oc3ccc(Cl)c(C(F)(F)F)c3)c(C#N)c2)cc1
- IC50 [1]: > 25 µM
- inhibition [2]: 45%
- inhibition [3]: 15%

Structure (SMILES): CS(=O)(=O)Nc1ccc(F)c(F)c1
- IC50 [8]: 1000 µM
- inhibition [9]: 55%

Structure (SMILES): N#Cc1cc(NS(=O)(=O)c2ccc(N3CCOCC3)cc2)ccc1Oc1ccc(Cl)c(C(F)(F)F)c1
- IC50 [1]: > 25 µM
- inhibition [2]: 48%
- inhibition [3]: 17%

Structure (SMILES): CC(=O)Nc1ccc(S(=O)(=O)Nc2ccc(Oc3ccc(F)c(C(F)(F)F)c3)c(C#N)c2)cc1
- IC50 [1]: > 25 µM
- inhibition [2]: 55%
- inhibition [3]: 23%

Structure (SMILES): CC(=O)Nc1ccc(S(=O)(=O)Nc2ccc(Oc3ccc(C#N)c(C(F)(F)F)c3)c(C#N)c2)cc1
- IC50 [1]: > 25 µM
- inhibition [2]: 42%
- inhibition [3]: 11%

Structure (SMILES): N#Cc1cc(NS(=O)(=O)c2ccc(NC(=O)N3CCOCC3)cc2)ccc1Oc1ccc(Cl)c(C(F)(F)F)c1
- IC50 [1]: > 25 µM
- inhibition [2]: 64%
- inhibition [3]: 27%
